# From article PMC2628580 (Chemistry & biology, 2008)
# Entries after “also recorded” stand apart in the source; their conditions may differ.
# How the values were obtained:
# rat OR-I7 [1] = molecular target: T1, rat OR-I7 (Rattus norvegicus, UniProt P23270); type: cell-based; conditions: for potency compared with n-alkanals (in words): activation dose-response curves; for activation of OR-I7 (in words): dose-response by calcium imaging; for maximal efficacy relative to 10 μM 1: mean ± SEM; for OR-I7 response at 30 μM (in words): calcium imaging trace of a GFP+ OSN
# T1 sequence (P23270 1-327): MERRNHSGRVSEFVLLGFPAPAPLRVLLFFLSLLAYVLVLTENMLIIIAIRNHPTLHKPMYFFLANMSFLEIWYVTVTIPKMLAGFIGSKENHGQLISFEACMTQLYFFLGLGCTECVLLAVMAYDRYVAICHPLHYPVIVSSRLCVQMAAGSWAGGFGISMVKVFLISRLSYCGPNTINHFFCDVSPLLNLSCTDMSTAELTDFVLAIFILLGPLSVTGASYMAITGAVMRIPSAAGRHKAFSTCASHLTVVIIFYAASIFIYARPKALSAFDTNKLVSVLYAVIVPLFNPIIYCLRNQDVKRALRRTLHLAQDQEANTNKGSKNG
# Summary of the method: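 Dissociated olfactory neurons from male Sprague-Dawley rats (6-7 wk) infected with adenovirus encoding OR-I7 plus separate GFP. GFP+ cells were fura-2AM loaded for 45 min at room temperature and imaged at 380/510 nm every 4 s. The compound came from 0.5M DMSO stock with DMSO-matched dilutions, given as 4 s pulses 3.25 min apart. Each movie was flanked by 10 μM normalizing stimuli and ΔF/F normalized to the trend line. Hill fit used ≥3 cells per point; EC50 ± SD.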
# rat OSNs = assay: Panel screening of 1190 viable rat OSNs by calcium imaging; type: cell-based; conditions: 30 μM, 1190 tested rat OSNs
# Summary of the method: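 Whole olfactory epithelium from uninfected rats was dissociated (collagenase, dispase), plated on concanavalin A coverslips and kept at 32 °C. Cells were loaded with fura-2AM and imaged at room temperature. Each test compound was given individually at 30 μM in random order, 5 min apart, with a DMSO vehicle application. 10 μM forskolin came last for normalization and viability. Responding cells were counted among 1190 tested.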
# rat OR-I7 [2] = molecular target: T1, rat OR-I7; assay: Antagonism of octanal; type: cell-based; conditions: against saturating 10 μM C8
# Summary of the method: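 GFP+ OR-I7-expressing rat olfactory neurons were imaged with fura-2 at room temperature under continuous Ringer perfusion at pH 7.4. The test compound at various concentrations was co-applied with 10 μM octanal. The response was normalized to a trend line between flanking stimuli. An antagonist had to give under 90% of the octanal-alone response. Ratios are mean ± SEM. Inhibition curves were Hill-fitted, with at least three cells per point and IC50 ± SD.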
# OR-I7 = conditions: vapor phase; ref Araneda et al., 2000; Zhao et al., 1998; cited from earlier work
compound,measurement,setting,value
O=CCCCCC1CC1 [Compound 2],potency compared with n-alkanals (in words),rat OR-I7 [1],more potent than C8
same,fold more potent than C7,"rat OR-I7 [1]; compound 2 vs C7, identical extended length",40 fold
same,activation of OR-I7 (in words),rat OR-I7 [1],strongly activated
same,maximal efficacy relative to 10 μM 1,rat OR-I7 [1],0.99 ± 0.02
O=CCCCC1CCC1 [Compound 3],OR-I7 response at 30 μM (in words),rat OR-I7 [1],near saturating level
same,potency compared with n-alkanals (in words),rat OR-I7 [1],more potent than both
same,activation of OR-I7 (in words),rat OR-I7 [1],strongly activated
same,maximal efficacy relative to 10 μM 1,rat OR-I7 [1],1.06 ± 0.1
same,difference in activity between compound 4 and compound 3,"rat OR-I7 [1]; ratio of EC50, compound 3 vs compound 4",163 fold
O=CCCC1CCCC1 [Compound 4],OR-I7 response at 30 μM (in words),rat OR-I7 [1],unresponsive
same,activation of OR-I7 (in words),rat OR-I7 [1],weakly or not at all; also recorded: marginally active
O=CCC1CCCCC1 [Compound 5],percentage of OSNs activated,rat OSNs,3.4%
same,activation of OR-I7 (in words),rat OR-I7 [1],weakly or not at all; also recorded: inactive; also recorded: no substantial activity
O=CC1CCCCCC1 [Compound 6],percentage of OSNs activated,rat OSNs,3.6%
same,antagonism of C8 activation of OR-I7 (in words),rat OR-I7 [2],antagonize C8 activity
same,activation of OR-I7 (in words),rat OR-I7 [1],weakly or not at all; also recorded: inactive
CCC1CCC(CC=O)CC1 (stereo not shown) [Compound 11],potency compared with n-alkanals (in words),rat OR-I7 [1],more active than C8
same,maximal efficacy relative to 10 μM octanal,rat OR-I7 [1]; cis/trans mixture,1.07 ± 0.05
"CCCC=O [Compound C4, reference compound]",antagonism of C8 activation of OR-I7 (in words),rat OR-I7 [2],failure of C4 (3.9Å) to antagonize C8 activation; also recorded: neither type of activity
same,activation of OR-I7 (in words),rat OR-I7 [1],inactive; also recorded: neither type of activity
"CCCCC=O [Compound C5, reference compound]",activation of OR-I7 (in words),rat OR-I7 [1],inactive
"CCCCCC=O [Compound C6, reference compound]",activation of OR-I7 by EOG (in words),OR-I7,no activation
same,activation of OR-I7 (in words),rat OR-I7 [1],marginally active
"CCCCCCC=O [Compound C7, reference compound]",activation of OR-I7 by EOG (in words),OR-I7,activation
same,increase in activity in the step from C6 to C7,"rat OR-I7 [1]; C7 vs C6, calcium imaging",145 fold
same,maximal efficacy relative to 10 μM 1,rat OR-I7 [1],0.86 ± 0.07
"CCCCCCCC=O [Compound C8, octanal, reference compound]",percentage of OSNs activated,rat OSNs,5.9%
same,maximal efficacy relative to 10 μM 1,rat OR-I7 [1],0.89 ± 0.02
